{"data": "Assay results of several laboratories", "organism": "Mycolicibacterium smegmatis", "read-out": "microbial growth", "note": "Lines come from different studies, so protocols differ."}
{"Compound": "CC(C)=CCC/C(C)=C/COCCNC1C2CC3CC(C2)CC1C3 (stereo not drawn)", "setting": "48 h", "quantity": "IC50", "result": "~9 µM"}
{"Compound": "NC1C2CC3CC(C2)CC1C3 (stereo not drawn)", "setting": "48 h", "quantity": "IC50", "result": "> 500 µM"}
{"Compound": "Cc1nc2sc3ccccc3n2c1C(=O)N1CCN(Cc2cn(-c3cccc(Cl)c3)nn2)CC1", "setting": "72 h", "quantity": "IC50", "result": "52.7 µM"}
{"Compound": "CCCCOc1ccc(-c2c[nH]c(N)n2)cc1", "system": "ATCC700084 MC^2155", "setting": "48 h", "quantity": "MIC", "result": "> 200 µM"}
{"Compound": "O=C(N[C@H](CO)[C@H](O)c1ccc([N+](=O)[O-])cc1)C(Cl)Cl", "system": "ATCC14468", "quantity": "MIC90", "result": "125 µg/mL"}
{"Compound": "ON=C1C2CC3CC(C2)CC1C3", "setting": "48 h", "quantity": "IC50", "result": "> 500 µM"}
{"Compound": "Cc1nc2sccn2c1C(=O)N1CCN(CCn2cc(CSc3nc4ccccc4[nH]3)nn2)CC1", "setting": "72 h", "quantity": "IC50", "result": "16.4 µM"}
{"Compound": "O=C(N/N=C/c1ccc([N+](=O)[O-])o1)c1ccc(O)cc1", "system": "ATCC14468", "quantity": "MIC90", "result": "> 1000 µg/mL"}
{"Compound": "Cc1ccc(-n2cc(CN3CCN(C(=O)c4c(C)nc5sc6ccccc6n45)CC3)nn2)cc1C", "setting": "72 h", "quantity": "IC50", "result": "5.7 µM"}
{"Compound": "CCCc1ccc(-c2c[nH]c(N)n2)cc1", "system": "ATCC700084 MC^2155", "setting": "48 h", "quantity": "MIC", "result": "200 µM"}
{"Compound": "CO[C@H]1/C=C/O[C@@]2(C)Oc3c(C)c(O)c4c(O)c(c(/C=N/N5CCN(C)CC5)c(O)c4c3C2=O)NC(=O)/C(C)=C\\C=C\\[C@H](C)[C@H](O)[C@@H](C)[C@@H](O)[C@@H](C)[C@H](OC(C)=O)[C@@H]1C", "assay": "disc diffusion", "setting": "15 µg/disc", "quantity": "inhibition zone", "result": "14 mm"}
{"Compound": "CCCCCCCCCc1cn(CCN2CCN(C(=O)c3c(C)nc4sccn34)CC2)nn1", "setting": "72 h", "quantity": "IC50", "result": "28.2 µM"}
